According to ChEMBL document CHEMBL1134485, “Diguanidino and "reversed" diamidino 2,5-diarylfurans as antimicrobial agents” (2001):
Values after ≈ are worked out from the molar mass of the structure shown.

How the values were obtained:
[1] = test system: Mycobacterium tuberculosis; test: In vitro minimum inhibitory concentration required to inhibit Mycobacterium tuberculosis; type: functional
Procedure, shortened: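 M. tuberculosis H37Rv grown in BACTEC 12B medium; fluorometric broth microdilution (Microplate Alamar Blue Assay). […] MIC = lowest concentration reducing relative fluorescence units by ≥90% relative to control culture. Testing done by TAACF.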

[2] = test system: Nucleic Acid
[3] = test system: Nucleic Acid; remark: listed apart in the source
[4] = test system: Aspergillus fumigatus; test: In vitro minimum fungicidal concentration required to inhibit Aspergillus fumigatus(MFC); type: functional
Procedure, shortened: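 Mould MFC: 100 µL aliquots from macrodilution tubes (RPMI 1640/MOPS pH 7.0, 0.5 × 10³ to 2.5 × 10³ CFU/mL conidial inoculum, 30 °C, 48-72 h, drug 100 to 0.09 µg/mL) showing complete growth inhibition plated on Sabouraud agar; MFC taken as lowest drug concentration giving three or fewer colonies.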

[5] = test system: Aspergillus fumigatus; test: Antimicrobial activity against Aspergillus fumigatus (MIC); type: functional
[6] = test system: Candida albicans; test: In vitro minimum fungicidal concentration against Candida albicans.; type: functional
Procedure, shortened: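 Yeast MFC: after broth macrodilution (RPMI 1640/MOPS pH 7.0, 0.5 × 10³ to 2.5 × 10³ CFU/mL, 35 °C, 48 h or 72 h for C. neoformans, drug 100 to 0.09 µg/mL), 100 µL from tubes with complete inhibition plated on Sabouraud agar; lowest concentration yielding three or fewer colonies recorded.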

[7] = test system: Candida albicans; test: In vitro minimum inhibitory concentration against Candida albicans.; type: functional
[8] = test system: Aspergillus fumigatus; test: In vitro antimicrobial activity against Aspergillus fumigatus (MIC); type: functional

| Compound | MIC [1] | ΔTm [2] | ΔTm [3] | MFC [4] | MIC [5] | MFC [6] | MIC [7] | MIC [8] |
| --- | --- | --- | --- | --- | --- | --- | --- | --- |
| N=C(Nc1ccc(-c2ccc(-c3ccc(NC(=N)c4ccccn4)cc3)o2)cc1)c1ccccn1 | 1.56 µg/mL (≈ 3.4 µM) | 19.6 | 7.5 |  |  |  |  |  |
| Cc1cc(NC(=N)N)ccc1-c1ccc(-c2ccc(NC(=N)N)cc2C)o1.Cl.Cl | ≤ 1 µg/mL | 17.8 | 6.9 | 33.4 µg/mL | 33.4 µg/mL | 2.08 µg/mL | 1.04 µg/mL |  |
| Cc1cc(NC(=N)N)cc(C)c1-c1ccc(-c2c(C)cc(NC(=N)N)cc2C)o1 |  | 2.7 | 1.4 |  |  |  |  |  |
| OC(Cn1cncn1)(Cn1cncn1)c1ccc(F)cc1F [FLUCONAZOLE] |  |  |  |  |  | 25 µg/mL (≈ 81.6 µM) | 6.25 µg/mL (≈ 20.4 µM) |  |
| COc1cc(NC(=N)c2ccccn2)ccc1-c1ccc(-c2ccc(NC(=N)c3ccccn3)cc2OC)o1 | ≤ 1 µg/mL | 19 | 7.8 | ≤ 1 µg/mL | ≤ 1 µg/mL | ≤ 1 µg/mL | ≤ 1 µg/mL |  |
| Cl.Cl.N=C(N)Nc1ccc(-c2ccc(-c3ccc(NC(=N)N)cc3)o2)cc1 | 3.13 µg/mL | 21.6 | 10.8 | > 100 µg/mL |  | 25 µg/mL | 12.5 µg/mL | 100 µg/mL |
| Cl.Cl.N=C(Nc1ccc(-c2ccc(-c3ccc(NC(=N)c4ccccc4)cc3)o2)cc1)c1ccccc1 | 1.56 µg/mL | 28.6 | 15 |  |  | 50 µg/mL | 25 µg/mL |  |
| Cc1cc(NC(=N)c2ccccn2)cc(C)c1-c1ccc(-c2c(C)cc(NC(=N)c3ccccn3)cc2C)o1 |  | 5.7 | 1.2 | > 100 µg/mL | 10 µg/mL (≈ 19.4 µM) | > 100 µg/mL | 10 µg/mL (≈ 19.4 µM) |  |
| N=C(Nc1ccc(-c2ccc(-c3ccc(NC(=N)C4CCCCC4)cc3)o2)cc1)C1CCCCC1 | ≤ 6.25 µg/mL | 26.7 | 12.8 | > 100 µg/mL | 100 µg/mL (≈ 213 µM) |  | > 100 µg/mL |  |
| Cl.Cl.N=C(N)Nc1ccc(-c2ccc(-c3ccc(NC(=N)N)cc3C(F)(F)F)o2)c(C(F)(F)F)c1 | 8 µg/mL | 5.9 | 0 | 100 µg/mL | 100 µg/mL | 10 µg/mL | 10 µg/mL |  |
